# Measurements reported in ChEMBL document CHEMBL1131930, “Synthetic [5,5] trans-fused indane lactones as inhibitors of thrombin” (Bioorg Med Chem Lett, 1999).
# System: not listed separately
# Assay: Selectivity was determined
row,Structure (SMILES),Selectivity
1,COc1cccc(-c2ccc3c(c2)C[C@@H]2OC(=O)C(CCCCC(=N)N)[C@@H]32)c1 (some centres undefined),2.7
2,N=C(N)CCCCC1C(=O)O[C@H]2Cc3cc(-c4ccccc4)ccc3[C@H]12 (some centres undefined),2.4
3,CCN(CC)C(=O)c1cccc(-c2ccc3c(c2)C[C@@H]2OC(=O)C(CCCCC(=N)N)[C@@H]32)c1 (some centres undefined),1.9

# The next lines start with the values.
row,Selectivity,Structure (SMILES)
1,35,N=C(N)CCCCC1C(=O)O[C@H]2Cc3ccc(-c4cccc(-c5ccccc5)c4)cc3[C@H]12 (some centres undefined)
2,55,CCN(CC)C(=O)c1cccc(-c2ccc3c(c2)[C@@H]2C(CCCCC(=N)N)C(=O)O[C@H]2C3)c1 (some centres undefined)

# System: not listed separately
# Assay: Activated partial thromboplastin time (APTT) 2x control using human plasma
# Assay type: functional
# How it was run: (§1)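 Human plasma clotting; test compound added with a preincubation step before APTT measurement. The value is the compound concentration required to double the activated partial thromboplastin time. Lines with no significant effect were tested up to 100 µM.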
row,Structure (SMILES),APTT [µM]
1,N=C(N)CCCCC1C(=O)O[C@H]2Cc3cc(-c4ccc(O)cc4)ccc3[C@H]12 (some centres undefined),27
2,NC(N)=NCCC[C@H](NC(=O)[C@@H]1CCCN1C(=O)[C@H](N)Cc1ccccc1)C(=O)CCl,1.8
3,N=C(N)CCCCC1C(=O)O[C@H]2Cc3ccc(-c4cccc(-c5ccccc5)c4)cc3[C@H]12 (some centres undefined),85
4,COc1cccc(-c2ccc3c(c2)C[C@@H]2OC(=O)C(CCCCC(=N)N)[C@@H]32)c1 (some centres undefined),25
5,N=C(N)CCCCC1C(=O)O[C@H]2Cc3ccc(-c4ccc(O)cc4)cc3[C@H]12 (some centres undefined),42
6,N=C(N)CCCCC1C(=O)O[C@H]2Cc3ccc(-c4ccccc4)cc3[C@H]12 (some centres undefined),60
7,N=C(N)CCCCC1C(=O)O[C@H]2Cc3ccccc3[C@H]12 (some centres undefined),100
8,N=C(N)CCCCC1C(=O)O[C@H]2Cc3cc(-c4ccccc4)ccc3[C@H]12 (some centres undefined),50
9,CCN(CC)C(=O)c1cccc(-c2ccc3c(c2)C[C@@H]2OC(=O)C(CCCCC(=N)N)[C@@H]32)c1 (some centres undefined),4
10,CCN(CC)C(=O)c1cccc(-c2ccc3c(c2)[C@@H]2C(CCCCC(=N)N)C(=O)O[C@H]2C3)c1 (some centres undefined),40

# Species on record: Homo sapiens
# Assay: Activated partial thromboplastin time (APTT) 2x control using human plasma; NE=no significant effect at 100 uM
# Assay type: functional, cell-free
# How it was run: as §1
row,Structure (SMILES),APTT
1,COc1cccc(-c2ccc3c(c2)C[C@@H]2OC(=O)C(C)(CCCCC(=N)N)[C@@H]32)c1 (some centres undefined),No effect
2,C/N=C(/N)CCCC[C@H]1C(=O)O[C@H]2Cc3ccc(-c4ccc(O)cc4)cc3[C@@H]21,No effect
3,N=C(N)CCCCC1C(=O)O[C@H]2Cc3cc(-c4cccc(-c5ccccc5)c4)ccc3[C@H]12 (some centres undefined),No effect

# Target: T1, Prothrombin (Homo sapiens, UniProt P00734)
# Assay: Inhibitory activity against human thrombin was determined
row,Structure (SMILES),IC50 [nM]
1,COc1cccc(-c2ccc3c(c2)C[C@@H]2OC(=O)C(C)(CCCCC(=N)N)[C@@H]32)c1 (some centres undefined),1800
2,CNC(=N)CCCC[C@H]1C(=O)O[C@H]2Cc3ccc(-c4ccc(O)cc4)cc3[C@@H]21,1600
3,N=C(N)CCCCC1C(=O)O[C@H]2Cc3ccccc3[C@H]12 (some centres undefined),77

# The next lines start with the values.
row,IC50 [nM],Structure (SMILES)
1,9,N=C(N)CCCCC1C(=O)O[C@H]2Cc3ccc(-c4ccc(O)cc4)cc3[C@H]12 (some centres undefined)
2,600,N=C(N)CCC[C@H]1C(=O)O[C@H]2Cc3ccccc3[C@@H]21

# Target: Serine protease 1 (Homo sapiens) (UniProt P07477)
# Assay: Inhibitory activity against protease trypsin was determined
# Serine protease 1 (Homo sapiens), sequence (P07477 whole entry): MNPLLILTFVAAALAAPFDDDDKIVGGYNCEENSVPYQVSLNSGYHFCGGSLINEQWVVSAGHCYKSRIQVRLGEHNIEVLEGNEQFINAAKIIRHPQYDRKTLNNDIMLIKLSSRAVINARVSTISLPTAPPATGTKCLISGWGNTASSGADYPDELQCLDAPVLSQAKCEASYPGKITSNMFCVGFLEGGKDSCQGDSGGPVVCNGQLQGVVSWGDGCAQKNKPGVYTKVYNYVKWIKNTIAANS
row,Structure (SMILES),K obs / 1 [M⁻¹ s⁻¹]
1,COc1cccc(-c2ccc3c(c2)C[C@@H]2OC(=O)C(CCCCC(=N)N)[C@@H]32)c1 (some centres undefined),36000
2,N=C(N)CCCCC1C(=O)O[C@H]2Cc3cc(-c4ccccc4)ccc3[C@H]12 (some centres undefined),20000
3,CCN(CC)C(=O)c1cccc(-c2ccc3c(c2)C[C@@H]2OC(=O)C(CCCCC(=N)N)[C@@H]32)c1 (some centres undefined),220000

# More lines, now with the values ahead:
row,K obs / 1 [M⁻¹ s⁻¹],Structure (SMILES)
1,110000,N=C(N)CCCCC1C(=O)O[C@H]2Cc3ccc(-c4cccc(-c5ccccc5)c4)cc3[C@H]12 (some centres undefined)
2,200000,CCN(CC)C(=O)c1cccc(-c2ccc3c(c2)[C@@H]2C(CCCCC(=N)N)C(=O)O[C@H]2C3)c1 (some centres undefined)

# Target: T1, Prothrombin
row,Structure (SMILES),K obs / 1 [M⁻¹ s⁻¹]
1,N=C(N)CCCCC1C(=O)O[C@H]2Cc3cc(-c4ccc(O)cc4)ccc3[C@H]12 (some centres undefined),33000
2,COc1cccc(-c2ccc3c(c2)C[C@@H]2OC(=O)C(CCCCC(=N)N)[C@@H]32)c1 (some centres undefined),96000
3,N=C(N)CCCCC1C(=O)O[C@H]2Cc3ccccc3[C@H]12 (some centres undefined),4200
4,N=C(N)CCCCC1C(=O)O[C@H]2Cc3cc(-c4ccccc4)ccc3[C@H]12 (some centres undefined),48000
5,CCN(CC)C(=O)c1cccc(-c2ccc3c(c2)C[C@@H]2OC(=O)C(CCCCC(=N)N)[C@@H]32)c1 (some centres undefined),420000

# The next lines start with the values.
row,K obs / 1 [M⁻¹ s⁻¹],Structure (SMILES)
1,3.8e+06,N=C(N)CCCCC1C(=O)O[C@H]2Cc3ccc(-c4cccc(-c5ccccc5)c4)cc3[C@H]12 (some centres undefined)
2,270000,N=C(N)CCCCC1C(=O)O[C@H]2Cc3ccc(-c4ccc(O)cc4)cc3[C@H]12 (some centres undefined)
3,490000,N=C(N)CCCCC1C(=O)O[C@H]2Cc3ccc(-c4ccccc4)cc3[C@H]12 (some centres undefined)
4,1.6e+07,NC(N)=NCCC[C@H](NC(=O)[C@H]1CCCN1C(=O)[C@H](N)Cc1ccccc1)C(=O)CCl
5,1.1e+07,CCN(CC)C(=O)c1cccc(-c2ccc3c(c2)[C@@H]2C(CCCCC(=N)N)C(=O)O[C@H]2C3)c1 (some centres undefined)
6,160000,N=C(N)CCCCC1C(=O)O[C@H]2Cc3cc(-c4cccc(-c5ccccc5)c4)ccc3[C@H]12 (some centres undefined)
